Values belong to the molecule of their own block, whether it stands above or below them.
How the values were obtained:
[1] = Oral bioavailability in rat at 10 mg/kg; type: ADME, organism-based; conditions: in vivo
How it was run: (§1)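 Rat pharmacokinetics after single iv dose of 2 mg/kg and oral dose of 10 mg/kg; oral vehicle differs by compound: 10% ethanol/10% Tween 80 (polysorbate 80)/80% PEG 400 solution, the same with 1% DMSO, or 0.5% methyl cellulose in deionized water suspension. Readouts: oral AUC(inf), oral t1/2, iv clearance, oral bioavailability F.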

[2] = AUC (infinity) in rat at 10 mg/kg, po; type: ADME, organism-based; design: time infinity, dose 10 mg/kg, route oral; conditions: plasma; how it was run: as §1
[3] = Oral bioavailability in dog at 2 mg/kg; type: ADME, organism-based, Canis lupus familiaris; conditions: in vivo
[4] = Biodistribution in mouse liver at 30 mg/kg, po administered as single dose measured after 1 hr by LC-MS/MS method; type: ADME, organism-based; design: dose 30 mg/kg, route oral; conditions: read-out: Drug uptake
How it was run: (§2)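 Mice (n = 3) given single oral 30 mg/kg dissolved in 10% ethanol/10% Tween 80/80% PEG 400; tissues collected at sacrifice at 1, 4 and 8 h, snap frozen, later thawed and homogenized in 0.05 M BES pH 7; compound extracted into acetonitrile and quantified by LC-MS/MS against standard curves prepared separately in each tissue matrix.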

[5] = Biodistribution in mouse plasma at 30 mg/kg, po administered as single dose measured after 8 hrs by LC-MS/MS method; type: ADME, organism-based; design: dose 30 mg/kg, route oral; conditions: read-out: Drug uptake; how it was run: as §2
[6] = Biodistribution in mouse plasma at 30 mg/kg, po administered as single dose measured after 4 hrs by LC-MS/MS method; type: ADME, organism-based; design: dose 30 mg/kg, route oral; conditions: read-out: Drug uptake; how it was run: as §2
[7] = Biodistribution in mouse adipose tissue at 30 mg/kg, po administered as single dose measured after 1 hr by LC-MS/MS method; type: ADME, organism-based; design: dose 30 mg/kg, route oral; conditions: read-out: Drug uptake; how it was run: as §2
[8] = Biodistribution in mouse plasma at 30 mg/kg, po administered as single dose measured after 1 hr by LC-MS/MS method; type: ADME, organism-based; design: dose 30 mg/kg, route oral; conditions: read-out: Drug uptake; how it was run: as §2
[9] = Biodistribution in mouse adipose tissue at 30 mg/kg, po administered as single dose measured after 4 hrs by LC-MS/MS method; type: ADME, organism-based; design: dose 30 mg/kg, route oral; conditions: read-out: Drug uptake; how it was run: as §2
[10] = Biodistribution in mouse adipose tissue at 30 mg/kg, po administered as single dose measured after 8 hrs by LC-MS/MS method; type: ADME, organism-based; design: dose 30 mg/kg, route oral; conditions: read-out: Drug uptake; how it was run: as §2
[11] = Biodistribution in mouse liver at 30 mg/kg, po administered as single dose measured after 8 hrs by LC-MS/MS method; type: ADME, organism-based; design: dose 30 mg/kg, route oral; conditions: read-out: Drug uptake; how it was run: as §2
[12] = Biodistribution in mouse liver at 30 mg/kg, po administered as single dose measured after 4 hrs by LC-MS/MS method; type: ADME, organism-based; design: dose 30 mg/kg, route oral; conditions: read-out: Drug uptake; how it was run: as §2
[13] = AUC (infinity) in dog at 2 mg/kg, po; type: ADME, organism-based, Canis lupus familiaris; design: time infinity, dose 2 mg/kg, route oral; conditions: plasma
[14] = AUC (infinity) in cynomolgus monkey at 2 mg/kg, po; type: ADME, organism-based, Macaca fascicularis; design: time infinity, dose 2 mg/kg, route oral; conditions: plasma
[15] = Oral bioavailability in cynomolgus monkey at 2 mg/kg; type: ADME, organism-based, Macaca fascicularis; conditions: in vivo

SMILES: O=C1OC(CCO)(c2ccccc2)CCN1c1cccc(-c2ccc(F)cc2F)c1 (stereo not given)
bioavailability [1]: 44%
AUC(0-inf) [2]: 1040 ng·h/mL

SMILES: C[C@@H](c1ccc(-c2ccc(F)cc2F)cc1)N1CC[C@](CCO)(c2ccc(F)cc2)OC1=O
bioavailability [1]: 94%
bioavailability [3]: 16%
concentration at 1 h [4]: 15300 ng/mL
concentration at 8 h [5]: 573 ng/mL
concentration at 4 h [6]: 3260 ng/mL
concentration at 1 h [7]: 5520 ng/mL
concentration at 1 h [8]: 5930 ng/mL
concentration at 4 h [9]: 3160 ng/mL
concentration at 8 h [10]: 632 ng/mL
AUC(0-inf) [2]: 3870 ng·h/mL
concentration at 8 h [11]: 1900 ng/mL
concentration at 4 h [12]: 9810 ng/mL
AUC(0-inf) [13]: 584 ng·h/mL
AUC(0-inf) [14]: 1500 ng·h/mL
bioavailability [15]: 26%

SMILES: Cc1cccc(N2CCC(C)(c3ccccc3)OC2=O)c1 (single isomer, unassigned; isomer 1)
bioavailability [1]: 4%
AUC(0-inf) [2]: 99 ng·h/mL

The remaining lines, values ahead:

bioavailability [1]: 19%
AUC(0-inf) [2]: 915 ng·h/mL
SMILES: C[C@@H](c1ccc(-c2ccc(F)cc2F)cc1)N1CC[C@](CCCO)(c2ccccc2)OC1=O

bioavailability [1]: 23%
AUC(0-inf) [2]: 450 ng·h/mL
SMILES: C[C@@H](c1ccc(-c2ccc(F)cc2)cc1)N1CC[C@](CCCO)(c2ccccc2)OC1=O

bioavailability [1]: 83%
AUC(0-inf) [2]: 3170 ng·h/mL
SMILES: C[C@@H](c1ccc(-c2ccc(F)cc2)cc1)N1CC[C@](CCO)(c2ccc(F)cc2)OC1=O
